According to ChEMBL document CHEMBL1133087, “Radioiodinated N-(2-diethylaminoethyl)benzamide derivatives with high melanoma uptake: structure-affinity relationships, metabolic fate, and intracellular localization” (J Med Chem, 2000):

Key:
Mus musculus [1] = assay: Biodistribution was studied by injecting intravenously into C57B1/6 mice bearing subcutaneously transplanted B16 kidney after 6 hr.; format: ADME, organism-based; settings: in vivo, iv
Mus musculus [2] = assay: Biodistribution was studied by injecting intravenously into C57B1/6 mice bearing subcutaneously transplanted B16 muscle after 6 hr.; format: ADME, organism-based, Muscle tissue; settings: in vivo, iv
Mus musculus [3] = assay: Biodistribution was studied by injecting intravenously into C57B1/6 mice bearing subcutaneously transplanted B16 liver after 1 hr.; format: ADME, organism-based; settings: in vivo, iv
Mus musculus [4] = assay: Biodistribution was studied by injecting intravenously into C57B1/6 mice bearing subcutaneously transplanted B16 brain after 6 hr.; format: ADME, organism-based; settings: in vivo, iv
Mus musculus [5] = assay: Biodistribution was studied by injecting intravenously into C57B1/6 mice bearing subcutaneously transplanted B16 blood after 1 hr.; format: ADME, organism-based; settings: in vivo, iv
Mus musculus [6] = assay: Biodistribution was studied by injecting intravenously into C57B1/6 mice bearing subcutaneously transplanted B16 muscle after 1 hr.; format: ADME, organism-based, Muscle tissue; settings: in vivo, iv
Mus musculus [7] = assay: Biodistribution was studied by injecting intravenously into C57B1/6 mice bearing subcutaneously transplanted B16 liver after 6 hr.; format: ADME, organism-based; settings: in vivo, iv
Mus musculus [8] = assay: Biodistribution was studied by injecting intravenously into C57B1/6 mice bearing subcutaneously transplanted B16 blood after 6 hr.; format: ADME, organism-based; settings: in vivo, iv
Mus musculus [9] = assay: Biodistribution was studied by injecting intravenously into C57B1/6 mice bearing subcutaneously transplanted B16 lung after 6 hr.; format: ADME, organism-based; settings: in vivo, iv
Mus musculus [10] = assay: Biodistribution was studied by injecting intravenously into C57B1/6 mice bearing subcutaneously transplanted B16 lung after 1 hr.; format: ADME, organism-based; settings: in vivo, iv
Mus musculus [11] = assay: Biodistribution was studied by injecting intravenously into C57B1/6 mice bearing subcutaneously transplanted B16 […] after 6 hr.; format: ADME, organism-based; settings: in vivo, iv
Mus musculus [12] = assay: Biodistribution was studied by injecting intravenously into C57B1/6 mice bearing subcutaneously transplanted B16 brain after 1 hr.; format: ADME, organism-based; settings: in vivo, iv
[13] = The lipophilicity was measured in an octanol/water system at pH 7.4.; format: physicochemical
Method in brief: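 HPLC-purified no-carrier-added radioiodinated benzamide was added to 0.067 M phosphate buffer at pH 7.4 with an equal volume of 1-octanol. The mixture was vortexed to equilibrium, centrifuged and the phases separated. Each phase was γ-counted, with log P = log(cpm octanol/cpm buffer).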

Mus musculus [14] = assay: Biodistribution was studied by injecting intravenously into C57B1/6 mice bearing subcutaneously transplanted B16 heart after 6 hr.; format: ADME, organism-based; settings: in vivo, iv
Mus musculus [15] = assay: Biodistribution was studied by injecting intravenously into C57B1/6 mice bearing subcutaneously transplanted B16 kidney after 1 hr.; format: ADME, organism-based; settings: in vivo, iv
Mus musculus [16] = assay: Biodistribution was studied by injecting intravenously into C57B1/6 mice bearing subcutaneously transplanted B16 heart after 1 hr.; format: ADME, organism-based; settings: in vivo, iv
Mus musculus [17] = assay: Biodistribution was studied by injecting intravenously into C57B1/6 mice bearing subcutaneously transplanted B16 melanoma after 1 hr.; format: ADME, organism-based; settings: in vivo, iv
Mus musculus [18] = assay: Biodistribution was studied by injecting intravenously into C57B1/6 mice bearing subcutaneously transplanted B16 melanoma after 6 hr.; format: ADME, organism-based; settings: in vivo, iv
Mus musculus [19] = assay: Biodistribution was studied by injecting intravenously into C57B1/6 mice bearing subcutaneously transplanted B16 spleen after 1 hr.; format: ADME, organism-based; settings: in vivo, iv
Mus musculus [20] = assay: Amount of urinary radioactivity collected within 4 hr after iv injection into C57B1/6 mice was analyzed by RP-HPLC.; format: ADME, organism-based, Urine; settings: in vivo
Mus musculus [21] = assay: Biodistribution was studied by injecting intravenously into C57B1/6 mice bearing subcutaneously transplanted B16 liver after 24 hr.; format: ADME, organism-based; settings: in vivo, iv
Mus musculus [22] = assay: Biodistribution was studied by injecting intravenously into C57B1/6 mice bearing subcutaneously transplanted B16 lung after 24 hr.; format: ADME, organism-based; settings: in vivo, iv
Mus musculus [23] = assay: Biodistribution was studied by injecting intravenously into C57B1/6 mice bearing subcutaneously transplanted B16 muscle after 24 hr.; format: ADME, organism-based, Muscle tissue; settings: in vivo, iv
Mus musculus [24] = assay: Biodistribution was studied by injecting intravenously into C57B1/6 mice bearing subcutaneously transplanted B16 spleen after 24 hr.; format: ADME, organism-based; settings: in vivo, iv
Mus musculus [25] = assay: Biodistribution was studied by injecting intravenously into C57B1/6 mice bearing subcutaneously transplanted B16 kidney after 24 hr.; format: ADME, organism-based; settings: in vivo, iv
Mus musculus [26] = assay: Biodistribution was studied by injecting intravenously into C57B1/6 mice bearing subcutaneously transplanted B16 heart after 24 hr.; format: ADME, organism-based; settings: in vivo, iv
Mus musculus [27] = assay: Biodistribution was studied by injecting intravenously into C57B1/6 mice bearing subcutaneously transplanted B16 brain after 24 hr.; format: ADME, organism-based; settings: in vivo, iv
Mus musculus [28] = assay: Biodistribution was studied by injecting intravenously into C57B1/6 mice bearing subcutaneously transplanted B16 blood after 24 hr; format: ADME, organism-based; settings: in vivo, iv
Mus musculus [29] = assay: Biodistribution was studied by injecting intravenously into C57B1/6 mice bearing subcutaneously transplanted B16 melanoma after 24 hr.; format: ADME, organism-based; settings: in vivo, iv

SMILES: CCN(CC)CCNC(=O)c1cc(I)c(N)cc1OC
- ID/g (Mus musculus [1]): 3.95%
- ID/g (Mus musculus [2]): 0.28%
- ID/g (Mus musculus [3]): 4.92%
- ID/g (Mus musculus [4]): 0.08%
- ID/g (Mus musculus [5]): 1.93%
- ID/g (Mus musculus [6]): 0.61%
- ID/g (Mus musculus [7]): 3.43%
- ID/g (Mus musculus [8]): 0.85%
- ID/g (Mus musculus [9]): 1.06%
- ID/g (Mus musculus [10]): 3.12%
- ID/g (Mus musculus [11]): 1.57%
- ID/g (Mus musculus [12]): 0.18%
- logD [13]: 1.62
- ID/g (Mus musculus [14]): 0.45%
- ID/g (Mus musculus [15]): 6.89%
- ID/g (Mus musculus [16]): 1.17%
- ID/g (Mus musculus [17]): 4.66%
- ID/g (Mus musculus [18]): 6.92%
- ID/g (Mus musculus [19]): 2%

SMILES: CCN(CC)CCNC(=O)c1cc(I)ccc1OC
- ID/g (Mus musculus [1]): 0.41%
- ID/g (Mus musculus [2]): 0.04%
- ID/g (Mus musculus [3]): 0.88%
- ID/g (Mus musculus [4]): 0.04%
- ID/g (Mus musculus [5]): 0.46%
- ID/g (Mus musculus [6]): 0.19%
- ID/g (Mus musculus [7]): 0.26%
- ID/g (Mus musculus [8]): 0.14%
- ID/g (Mus musculus [9]): 0.19%
- ID/g (Mus musculus [10]): 1.15%
- ID/g (Mus musculus [11]): 0.15%
- ID/g (Mus musculus [12]): 0.5%
- logD [13]: 1.26
- ID/g (Mus musculus [14]): 0.09%
- ID/g (Mus musculus [15]): 1.71%
- ID/g (Mus musculus [16]): 0.46%
- ID/g (Mus musculus [17]): 7.73%
- ID/g (Mus musculus [18]): 6.8%
- ID/g (Mus musculus [19]): 2.5%
- ID (Mus musculus [20]): 71%

SMILES: CCN(CC)CCNC(=O)c1cc(OC)ccc1I
- ID/g (Mus musculus [1]): 0.17%
- ID/g (Mus musculus [2]): 0.08%
- ID/g (Mus musculus [3]): 1.23%
- ID/g (Mus musculus [4]): 0.02%
- ID/g (Mus musculus [5]): 0.9%
- ID/g (Mus musculus [6]): 0.38%
- ID/g (Mus musculus [7]): 0.23%
- ID/g (Mus musculus [8]): 0.33%
- ID/g (Mus musculus [9]): 0.41%
- ID/g (Mus musculus [10]): 1.41%
- ID/g (Mus musculus [11]): 0.31%
- ID/g (Mus musculus [12]): 0.15%
- logD [13]: 1.16
- ID/g (Mus musculus [14]): 0.13%
- ID/g (Mus musculus [15]): 1.81%
- ID/g (Mus musculus [16]): 0.63%
- ID/g (Mus musculus [17]): 8.06%
- ID/g (Mus musculus [18]): 2.32%
- ID/g (Mus musculus [19]): 1.26%

SMILES: CCN(CC)CCNC(=O)c1cc(Br)c(N)c(I)c1OC
- ID/g (Mus musculus [1]): 2.08%
- ID/g (Mus musculus [2]): 0.43%
- ID/g (Mus musculus [3]): 11.32%
- ID/g (Mus musculus [4]): 0.15%
- ID/g (Mus musculus [5]): 2.32%
- ID/g (Mus musculus [21]): 4.54%
- ID/g (Mus musculus [6]): 0.94%
- ID/g (Mus musculus [22]): 0.26%
- ID/g (Mus musculus [7]): 9.61%
- ID/g (Mus musculus [8]): 1.86%
- ID/g (Mus musculus [9]): 2.07%
- ID/g (Mus musculus [23]): 0.01%
- ID/g (Mus musculus [10]): 3.16%
- ID/g (Mus musculus [24]): 0.38%
- ID/g (Mus musculus [25]): 0.46%
- ID/g (Mus musculus [26]): 0.13%
- ID/g (Mus musculus [11]): 1.84%
- ID/g (Mus musculus [12]): 0.64%
- logD [13]: 1.81
- ID/g (Mus musculus [14]): 0.94%
- ID/g (Mus musculus [15]): 4.53%
- ID/g (Mus musculus [16]): 1.91%
- ID/g (Mus musculus [27]): 0.02%
- ID/g (Mus musculus [28]): 0.19%
- ID/g (Mus musculus [17]): 16.61%
- ID/g (Mus musculus [18]): 16.48%
- ID/g (Mus musculus [19]): 5.06%
- ID/g (Mus musculus [29]): 8.02%
- ID (Mus musculus [20]): 34%
